Measured values published in ChEMBL document CHEMBL5058577, “EUbOPEN Chemogenomics Library 2 (Multiplex)” (2022).

Test system: Fibroblast
Test: Multiplex assay against human fibroblast
Type: toxicity, cell-based
Method in brief: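 Imaging took place on a CQ1 microscope at 37°C and 5% CO2 once compound had been added to live cells stained at seeding with Hoechst33342, BioTracker Green Microtubule Cytoskeleton Dye, MitoTracker Red and Annexin V Alexa Fluor 680. CellPathfinder machine-learning gating classed cells as Hoechst high-intensity objects or normal cells, classed normal cells as having healthy, pyknosed or fragmented nuclei, and classed pyknosed cells as mitotic or apoptotic. Tubulin, mitochondrial-mass and membrane-permeability phenotypes are per cents of the healthy-nucleus cells.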

[1] = 12 h, 1 µM, compound concentration 1 uM, replicate 1
[2] = 12 h, 1 µM, compound concentration 1 uM, replicate 2
[3] = 12 h, 10 µM, compound concentration 10 uM, replicate 1
[4] = 12 h, 10 µM, compound concentration 10 uM, replicate 2
[5] = 24 h, 1 µM, compound concentration 1 uM, replicate 1
[6] = 24 h, 1 µM, compound concentration 1 uM, replicate 2
[7] = 24 h, 10 µM, compound concentration 10 uM, replicate 1
[8] = 24 h, 10 µM, compound concentration 10 uM, replicate 2
[9] = 48 h, 1 µM, compound concentration 1 uM, replicate 1
[10] = 48 h, 1 µM, compound concentration 1 uM, replicate 2
[11] = 48 h, 10 µM, compound concentration 10 uM, replicate 1
[12] = 48 h, 10 µM, compound concentration 10 uM, replicate 2

For `O=C(CCCc1ccccc1)Nc1nc2ccccc2c(=O)s1`, the “Population Apoptotic (%)” value [1] was 58%, the “Population Fragmented Nuclei (%)” value [1] was 9% and the “Population Healthy Nuclei (%)” value [1] was 66%. For the same compound, the “Population Hoechst High Intensity Objects (%)” value [1] was 2%, the “Population Membrane Permeable-Phenotype (%)” value [1] was 0% and the “Population Mitochondria Different-Phenotype (%)” value [1] was 4%. The “Population Mitotic Cells (%)” value [1] was 41%, the “Population Normal (%)” value [1] was 97% and the “Population Pyknosed Nuclei (%)” value [1] was 23%. For the same compound, the “Population Tubulin-Different-Phenotype (%)” value [1] was 34%, the “Total Cell Count” value [1] was 127 and the “Population Apoptotic (%)” value [2] was 34%. For the same compound, the “Population Fragmented Nuclei (%)” value [2] was 19%, the “Population Healthy Nuclei (%)” value [2] was 49% and the “Population Hoechst High Intensity Objects (%)” value [2] was 3%. For the same compound, the “Population Membrane Permeable-Phenotype (%)” value [2] was 9%, the “Population Mitochondria Different-Phenotype (%)” value [2] was 7% and the “Population Mitotic Cells (%)” value [2] was 65%. For the same compound, the “Population Normal (%)” value [2] was 96%, the “Population Pyknosed Nuclei (%)” value [2] was 31% and the “Population Tubulin-Different-Phenotype (%)” value [2] was 35%. For the same compound, the “Total Cell Count” value [2] was 135, the “Population Apoptotic (%)” value [3] was 51% and the “Population Fragmented Nuclei (%)” value [3] was 21%. The “Population Healthy Nuclei (%)” value [3] was 58%, the “Population Hoechst High Intensity Objects (%)” value [3] was 2% and the “Population Membrane Permeable-Phenotype (%)” value [3] was 1%. The “Population Mitochondria Different-Phenotype (%)” value [3] was 4%, the “Population Mitotic Cells (%)” value [3] was 48% and the “Population Normal (%)” value [3] was 97%. For the same compound, the “Population Pyknosed Nuclei (%)” value [3] was 20%, the “Population Tubulin-Different-Phenotype (%)” value [3] was 28% and the “Total Cell Count” value [3] was 147. The “Population Apoptotic (%)” value [4] was 31%, the “Population Fragmented Nuclei (%)” value [4] was 26% and the “Population Healthy Nuclei (%)” value [4] was 38%. The “Population Hoechst High Intensity Objects (%)” value [4] was 12%, the “Population Membrane Permeable-Phenotype (%)” value [4] was 13% and the “Population Mitochondria Different-Phenotype (%)” value [4] was 17%. The “Population Mitotic Cells (%)” value [4] was 68%, the “Population Normal (%)” value [4] was 87% and the “Population Pyknosed Nuclei (%)” value [4] was 35%. For the same compound, the “Population Tubulin-Different-Phenotype (%)” value [4] was 48%, the “Total Cell Count” value [4] was 133 and the “Population Apoptotic (%)” value [5] was 50%. For the same compound, the “Population Fragmented Nuclei (%)” value [5] was 13%, the “Population Healthy Nuclei (%)” value [5] was 68% and the “Population Hoechst High Intensity Objects (%)” value [5] was 2%. The “Population Membrane Permeable-Phenotype (%)” value [5] was 0%, the “Population Mitochondria Different-Phenotype (%)” value [5] was 5% and the “Population Mitotic Cells (%)” value [5] was 50%. For the same compound, the “Population Normal (%)” value [5] was 97%, the “Population Pyknosed Nuclei (%)” value [5] was 18% and the “Population Tubulin-Different-Phenotype (%)” value [5] was 20%. The “Total Cell Count” value [5] was 147, the “Population Apoptotic (%)” value [6] was 42% and the “Population Fragmented Nuclei (%)” value [6] was 21%. The “Population Healthy Nuclei (%)” value [6] was 51%, the “Population Hoechst High Intensity Objects (%)” value [6] was 5% and the “Population Membrane Permeable-Phenotype (%)” value [6] was 4%. The “Population Mitochondria Different-Phenotype (%)” value [6] was 4%, the “Population Mitotic Cells (%)” value [6] was 57% and the “Population Normal (%)” value [6] was 94%. The “Population Pyknosed Nuclei (%)” value [6] was 26%, the “Population Tubulin-Different-Phenotype (%)” value [6] was 35% and the “Total Cell Count” value [6] was 131. The “Population Apoptotic (%)” value [7] was 46%, the “Population Fragmented Nuclei (%)” value [7] was 19% and the “Population Healthy Nuclei (%)” value [7] was 60%. For the same compound, the “Population Hoechst High Intensity Objects (%)” value [7] was 5%, the “Population Membrane Permeable-Phenotype (%)” value [7] was 0% and the “Population Mitochondria Different-Phenotype (%)” value [7] was 3%. The “Population Mitotic Cells (%)” value [7] was 53%, the “Population Normal (%)” value [7] was 94% and the “Population Pyknosed Nuclei (%)” value [7] was 20%. For the same compound, the “Population Tubulin-Different-Phenotype (%)” value [7] was 15%, the “Total Cell Count” value [7] was 135 and the “Population Apoptotic (%)” value [8] was 53%. The “Population Fragmented Nuclei (%)” value [8] was 34%, the “Population Healthy Nuclei (%)” value [8] was 39% and the “Population Membrane Permeable-Phenotype (%)” value [8] was 18%. For the same compound, the “Population Mitochondria Different-Phenotype (%)” value [8] was 14%, the “Population Mitotic Cells (%)” value [8] was 46% and the “Population Pyknosed Nuclei (%)” value [8] was 25%. The “Population Tubulin-Different-Phenotype (%)” value [8] was 62%, the “Total Cell Count” value [8] was 134 and the “Population Apoptotic (%)” value [9] was 59%. The “Population Fragmented Nuclei (%)” value [9] was 13%, the “Population Healthy Nuclei (%)” value [9] was 66% and the “Population Hoechst High Intensity Objects (%)” value [9] was 5%. The “Population Membrane Permeable-Phenotype (%)” value [9] was 1%, the “Population Mitochondria Different-Phenotype (%)” value [9] was 1% and the “Population Mitotic Cells (%)” value [9] was 40%. For the same compound, the “Population Normal (%)” value [9] was 94%, the “Population Pyknosed Nuclei (%)” value [9] was 19% and the “Population Tubulin-Different-Phenotype (%)” value [9] was 32%. For the same compound, the “Total Cell Count” value [9] was 146, the “Population Apoptotic (%)” value [10] was 42% and the “Population Fragmented Nuclei (%)” value [10] was 26%. For the same compound, the “Population Healthy Nuclei (%)” value [10] was 58%, the “Population Hoechst High Intensity Objects (%)” value [10] was 2% and the “Population Membrane Permeable-Phenotype (%)” value [10] was 4%. For the same compound, the “Population Mitochondria Different-Phenotype (%)” value [10] was 6%, the “Population Mitotic Cells (%)” value [10] was 57% and the “Population Normal (%)” value [10] was 97%. The “Population Pyknosed Nuclei (%)” value [10] was 15%, the “Population Tubulin-Different-Phenotype (%)” value [10] was 50% and the “Total Cell Count” value [10] was 127. The “Population Apoptotic (%)” value [11] was 58%, the “Population Fragmented Nuclei (%)” value [11] was 19% and the “Population Healthy Nuclei (%)” value [11] was 58%. The “Population Hoechst High Intensity Objects (%)” value [11] was 2%, the “Population Membrane Permeable-Phenotype (%)” value [11] was 1% and the “Population Mitochondria Different-Phenotype (%)” value [11] was 2%. For the same compound, the “Population Mitotic Cells (%)” value [11] was 41%, the “Population Normal (%)” value [11] was 97% and the “Population Pyknosed Nuclei (%)” value [11] was 22%. The “Population Tubulin-Different-Phenotype (%)” value [11] was 26%, the “Total Cell Count” value [11] was 143 and the “Population Apoptotic (%)” value [12] was 77%. The “Population Fragmented Nuclei (%)” value [12] was 40%, the “Population Healthy Nuclei (%)” value [12] was 43% and the “Population Hoechst High Intensity Objects (%)” value [12] was 5%. For the same compound, the “Population Membrane Permeable-Phenotype (%)” value [12] was 10%, the “Population Mitochondria Different-Phenotype (%)” value [12] was 14% and the “Population Mitotic Cells (%)” value [12] was 22%. The “Population Normal (%)” value [12] was 94%, the “Population Pyknosed Nuclei (%)” value [12] was 16% and the “Population Tubulin-Different-Phenotype (%)” value [12] was 73%. For the same compound, the “Total Cell Count” value [12] was 119.
